From ChEMBL document CHEMBL1131436, “Repaglinide and related hypoglycemic benzoic acid derivatives” (1998)
Where “and” joins values, the source holds several entries; their conditions need not be identical. Equal values may be shown once.

How the values were obtained:
Rattus norvegicus [1] = test: Maximum % decrease of blood glucose (deltaBG) was observed within 4 hour after administration orally at 100 mg/kg dose to fasted adult female rats versus a control group; NS =' not significant'; format: functional, organism-based; set-up: dose 100 mg/kg
Outline: (§1)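 Female Wistar rats (Chbb THOM, SPF, 200-220 g), fasted 24 h, dosed orally by gavage as suspension in 1.5% Tylose methylcellulose (10 mL/kg). Whole blood from retrobulbar plexus under light halothane, deproteinized with 0.33 M HClO4; glucose by hexokinase/G6PDH, hourly up to 4 h. % decrease vs control group (N = 7), Student's t-test, P ≤ 0.05.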

Rattus norvegicus [2] = test: Maximum % decrease of blood glucose (deltaBG) was observed within 2 hour after administration orally at 0.1 mg/kg dose to fasted adult female rats versus a control group; format: functional; settings: route oral; outline: as §1
Rattus norvegicus [3] = test: Maximum % decrease of blood glucose (deltaBG) was observed within 1 hour after administration orally at 0.1 mg/kg dose to fasted adult female rats versus a control group; format: functional; settings: route oral; outline: as §1
Rattus norvegicus [4] = test: Half-maximal effective dose was measured on rat blood glucose after administrating at 4 hr; format: functional; settings: Rattus norvegicus, Blood, 4 h; read-out: ED50
Outline: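 Adult fasted female Wistar rats (Chbb THOM, SPF, 200-220 g), food withdrawn 24 h; oral gavage of suspension in 1.5% Tylose (methylcellulose), 10 mL/kg. Retrobulbar blood under light halothane; glucose by hexokinase/G6PDH after HClO4 deproteinization, hourly to 4 h. ED50 from fit of glucose vs dose, y = b + [a × k/(k + x^nH)], Hill coefficient nH.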

Rattus norvegicus [5] = test: Maximum % decrease of blood glucose (deltaBG) was observed within 4 hour after administration orally at 0.1 mg/kg dose to fasted adult female rats versus a control group; format: functional; settings: route oral; outline: as §1
Rattus norvegicus [6] = test: Maximum % decrease of blood glucose (deltaBG) was observed within 3 hour after administration orally at 0.1 mg/kg dose to fasted adult female rats versus a control group; format: functional; settings: route oral; outline: as §1
Rattus norvegicus [7] = test: Maximum % decrease of blood glucose (deltaBG) was observed within 4 hour after administration orally at 0.3 mg/kg dose to fasted adult female rats versus a control group; format: functional; settings: route oral; outline: as §1
Rattus norvegicus [8] = test: Maximum % decrease of blood glucose (deltaBG) was observed within 0.5 hour after administration orally at 0.1 mg/kg dose to fasted adult female rats versus a control group; format: functional; settings: route oral
Rattus norvegicus [9] = test: Maximum % decrease of blood glucose (deltaBG) was observed within 4 hour after administration orally at 50 mg/kg dose to fasted adult female rats versus a control group; format: functional; settings: route oral; outline: as §1
Rattus norvegicus [10] = test: Maximum % decrease of blood glucose (deltaBG) was observed within 4 hour after administration orally at 0.4 mg/kg dose to fasted adult female rats versus a control group; format: functional; settings: route oral; outline: as §1
Rattus norvegicus [11] = test: Maximum % decrease of blood glucose (deltaBG) was observed within 4 hour after administration orally at 100 mg/kg dose to fasted adult female rats versus a control group; format: functional; settings: route oral; outline: as §1
Rattus norvegicus [12] = test: Maximum % decrease of blood glucose (deltaBG) was observed within 4 hour after administration orally at 0.5 mg/kg dose to fasted adult female rats versus a control group; format: functional; settings: route oral; outline: as §1
Rattus norvegicus [13] = test: Maximum % decrease of blood glucose (deltaBG) was observed within 1 hr after administration orally at 0.5 mg/kg dose to fasted adult female rats versus a control group; format: functional; settings: route oral; outline: as §1
Rattus norvegicus [14] = test: Maximum % decrease of blood glucose (deltaBG) was observed within 3 hour after administration orally at 0.5 mg/kg dose to fasted adult female rats versus a control group; format: functional; settings: route oral; outline: as §1
Rattus norvegicus [15] = test: Maximum % decrease of blood glucose (deltaBG) was observed within 2 hour after administration orally at 0.5 mg/kg dose to fasted adult female rats versus a control group; format: functional; settings: route oral; outline: as §1
Rattus norvegicus [16] = test: Maximum % decrease of blood glucose (deltaBG) was observed within 4 hour after administration orally at 25 mg/kg dose to fasted adult female rats versus a control group; format: functional; settings: route oral; outline: as §1
Rattus norvegicus [17] = test: Maximum % decrease of blood glucose (deltaBG) was observed within 4 hour after administration orally at 5 mg/kg dose to fasted adult female rats versus a control group; NS =' not significant'; format: functional, organism-based; set-up: dose 5 mg/kg; outline: as §1
Rattus norvegicus [18] = test: Maximum % decrease of blood glucose (deltaBG) was observed within 4 hour after administration orally at 0.1 mg/kg dose to fasted adult female rats versus a control group; NS =' not significant'; format: functional, organism-based; set-up: dose 0.1 mg/kg; outline: as §1
Rattus norvegicus [19] = test: Maximum % decrease of blood glucose (deltaBG) was observed within 3 hour after administration orally at 0.1 mg/kg dose to fasted adult female rats versus a control group; NS =' not significant'; format: functional, organism-based; set-up: dose 0.1 mg/kg; outline: as §1
Rattus norvegicus [20] = test: Maximum % decrease of blood glucose (deltaBG) was observed within 1 hour after administration orally at 0.5 mg/kg dose to fasted adult female rats versus a control group; format: functional; settings: route oral; outline: as §1
Rattus norvegicus [21] = test: Maximum % decrease of blood glucose (deltaBG) was observed within 4 hour after administration orally at 50 mg/kg dose to fasted adult female rats versus a control group; NS =' not significant'; format: functional, organism-based; set-up: dose 50 mg/kg; outline: as §1

With `O=C(NCCc1ccccc1)c1cc(Cl)ccc1N1CCCCCCCC1` the “Delta BG” value (Rattus norvegicus [1]) was “Not significant”.

In the case of `CCC1=C(C)CN(C(=O)NCCc2ccc(S(=O)(=O)NC(=O)N[C@H]3CC[C@H](C)CC3)cc2)C1=O` [GLIMEPIRIDE], the “Delta BG” value (Rattus norvegicus [2]) is reported as -18%, the “Delta BG” value (Rattus norvegicus [3]) is reported as -17% and the ED50 (Rattus norvegicus [4]) is reported as 0.182 mg/kg. The “Delta BG” value (Rattus norvegicus [5]) was -18%, the “Delta BG” value (Rattus norvegicus [6]) was -14% and the “Delta BG” value (Rattus norvegicus [7]) was -35%. The “Delta BG” value (Rattus norvegicus [8]) was -8%.

For `CCCC(NC(=O)Cc1ccccc1)c1ccccc1N1CCCCC1` (stereo not drawn), the “Delta BG” value (Rattus norvegicus [9]) was -10%.

With `O=C(Cc1ccc(C(=O)O)cc1)N[C@@H](c1ccccc1)c1ccccc1N1CCCCC1` the “Delta BG” value (Rattus norvegicus [10]) was -33%.

`O=C(O)c1ccc(CCNC(=O)c2cccc(Cl)c2)cc1` was tested, and the “Delta BG” value (Rattus norvegicus [11]) was -23%.

With `CCCC(NC(=O)Cc1ccc(C(=O)O)cc1)c1ccccc1N1CCCCC1` (stereo not drawn) the “Delta BG” value (Rattus norvegicus [2]) was -17%, the “Delta BG” value (Rattus norvegicus [3]) was -27% and the ED50 (Rattus norvegicus [4]) was 0.07 mg/kg. For the same compound, the “Delta BG” value (Rattus norvegicus [5]; 0.1 mg/kg) was -27% and -9%, the “Delta BG” value (Rattus norvegicus [12]) was -18% and the “Delta BG” value (Rattus norvegicus [13]) was -42%. The “Delta BG” value (Rattus norvegicus [14]) was -23%, the “Delta BG” value (Rattus norvegicus [6]) was -16% and the “Delta BG” value (Rattus norvegicus [15]) was -34%.

For `O=C(O)c1ccc(CCNC(=O)c2cc(Cl)ccc2N2CCCC2)cc1`, the “Delta BG” value (Rattus norvegicus [16]) was -18%.

`CC(NC(=O)Cc1ccc(C(=O)O)cc1)c1cc(Cl)ccc1N1CCCCCC1` (stereo not drawn) was tested, and the “Delta BG” value (Rattus norvegicus [17]) was “Not significant”.

With `CCCC(NC(=O)Cc1ccc(C(=O)O)c(OC)c1)c1ccccc1N1CCCCC1` (stereo not drawn) the “Delta BG” value (Rattus norvegicus [18]) was “Not significant”, the “Delta BG” value (Rattus norvegicus [2]) was -27% and the “Delta BG” value (Rattus norvegicus [3]) was -43%. For the same compound, the “Delta BG” value (Rattus norvegicus [19]) was “Not significant”, the “Delta BG” value (Rattus norvegicus [5]) was -43% and the “Delta BG” value (Rattus norvegicus [12]) was -31%. For the same compound, the “Delta BG” value (Rattus norvegicus [14]) was -37%, the “Delta BG” value (Rattus norvegicus [15]) was -39% and the “Delta BG” value (Rattus norvegicus [8]) was -38%. The “Delta BG” value (Rattus norvegicus [20]) was -42%.

For `CC(NC(=O)Cc1ccc(-c2nn[nH]n2)cc1)c1ccccc1N1CCCCC1` (stereo not drawn), the “Delta BG” value (Rattus norvegicus [21]) was “Not significant”.
